{"source": "paper PMC8240349", "about": "(Journal of Traditional and Complementary Medicine, 2021)", "key": {"[1]": {"assay_type": "in vivo, human", "conditions": "for AUC0-∞ / CL/F / Cmax / K01 / Vz/F / k10 / t1/2a / t1/2z / tlag / tmax / K10: median (range)"}, "[2]": {"assay_type": "in vivo, human", "summary_of_the_method": "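Healthy Thai adults took oral 1,000 mg AL extract capsules with 200 ml water, either once (group 1) or daily for 21 days (group 2), with 20 active recipients per group. Plasma atractylodin was measured by reversed-phase C18 HPLC (UV 340 nm, acetonitrile:water 70:30, 25 °C; LOQ 2.5 ng/ml). Cmax was read from observed data. t1/2z came from log-linear regression of at least the last three points. MRT was AUMC0-∞/AUC0-∞.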"}, "[3]": {"conditions": "group 1, single 1,000 mg AL, all"}, "[4]": {"conditions": "group 1, single 1,000 mg AL, female"}, "[5]": {"conditions": "group 1, single 1,000 mg AL, male"}, "[6]": {"conditions": "group 2, daily 1,000 mg AL, day 1, all"}, "[7]": {"conditions": "group 2, daily 1,000 mg AL, day 1, female"}, "[8]": {"conditions": "group 2, daily 1,000 mg AL, day 1, male"}, "[9]": {"conditions": "group 2, daily 1,000 mg AL, day 21, all"}, "[10]": {"conditions": "group 2, daily 1,000 mg AL, day 21, female"}, "[11]": {"conditions": "group 2, daily 1,000 mg AL, day 21, male"}, "[12]": {"conditions": "group 1, single 1,000 mg AL, all, median (range)"}}, "note": "Read-outs that look alike come from different tables or passages of the source. Marks after values point to notes of the source that are not given here."}
{"smiles": "C/C=C/C#CC#C/C=C/c1ccco1", "note": "[atractylodin]", "values": [{"measurement": "AUC0-∞", "setting": "[1]; [3]", "result": "105.07 (65.93–168.90) ng.h/ml"}, {"measurement": "CL/F", "setting": "[1]; [3]", "result": "7.28 (4.78–15.62) l/kg/h"}, {"measurement": "Cmax", "setting": "[1]; [3]", "result": "29.1 (17.1–42.51) ng/ml"}, {"measurement": "K01", "setting": "[1]; [3]", "result": "0.68 (0.43–1.00) /h"}, {"measurement": "Vz/F", "setting": "[1]; [3]", "result": "10.18 (6.85–19.53) L/kg"}, {"measurement": "k10", "setting": "[1]; [3]", "result": "0.71 (0.44–1.71) /h"}, {"measurement": "t1/2a", "setting": "[1]; [3]", "result": "0.97 (0.41–1.58) h"}, {"measurement": "t1/2z", "setting": "[1]; [3]", "result": "0.88 (0.37–1.74) h"}, {"measurement": "tlag", "setting": "[1]; [3]", "result": "0.13 (0.0–0.5) h"}, {"measurement": "tmax", "setting": "[1]; [3]", "result": "1.41 (0.94–2.3) h"}, {"measurement": "AUC0-∞", "setting": "[1]; [4]", "result": "108.19 (65.93–186.59) ng.h/ml"}, {"measurement": "CL/F", "setting": "[1]; [4]", "result": "8.06 (4.80–15.62) l/kg/h"}, {"measurement": "Cmax", "setting": "[1]; [4]", "result": "31.04 (19.29–49.21) ng/ml"}, {"measurement": "K01", "setting": "[1]; [4]", "result": "0.75 (0.59–1.48) /h"}, {"measurement": "K10", "setting": "[1]; [4]", "result": "0.76 (0.59–1.16) /h"}, {"measurement": "Vz/F", "setting": "[1]; [4]", "result": "11.81 (5.65–19.53) l/kg"}, {"measurement": "t1/2a", "setting": "[1]; [4]", "result": "0.92 (0.47–1.19) h"}, {"measurement": "t1/2z", "setting": "[1]; [4]", "result": "0.92 (0.47–1.19) h"}, {"measurement": "tlag", "setting": "[1]; [4]", "result": "0.0 (0.0–0.25) h"}, {"measurement": "tmax", "setting": "[1]; [4]", "result": "1.33 (0.89–1.70) h"}, {"measurement": "AUC0-∞", "setting": "[1]; [5]", "result": "118.85 (74.25–189.98) ng.h/ml"}, {"measurement": "CL/F", "setting": "[1]; [5]", "result": "6.35 (3.34–10.33) l/kg/h"}, {"measurement": "Cmax", "setting": "[1]; [5]", "result": "31.05 (17.86–51.36) ng/ml"}, {"measurement": "K01", "setting": "[1]; [5]", "result": "0.68 (0.44–0.95) /h"}, {"measurement": "K10", "setting": "[1]; [5]", "result": "0.67 (0.43–0.96) /h"}, {"measurement": "Vz/F", "setting": "[1]; [5]", "result": "8.41 (5.14–18.70) l/kg"}, {"measurement": "t1/2a", "setting": "[1]; [5]", "result": "1.02 (0.73–1.58) h"}, {"measurement": "t1/2z", "setting": "[1]; [5]", "result": "1.02 (0.73–1.57) h"}, {"measurement": "tlag", "setting": "[1]; [5]", "result": "0.25 (0–0.5) h"}, {"measurement": "tmax", "setting": "[1]; [5]", "result": "1.48 (1.05–2.29) h"}, {"measurement": "AUC0-∞", "setting": "[1]; [6]", "result": "103.7 (16.5–315.4) ng.h/ml"}, {"measurement": "CL/F", "setting": "[1]; [6]", "result": "8.11 (2.73–40.75) l/kg/h"}, {"measurement": "Cmax", "setting": "[1]; [6]", "result": "32.11 (4.9–117.8) ng/ml"}, {"measurement": "K01", "setting": "[1]; [6]", "result": "0.83 (0.43–22.67) /h"}, {"measurement": "Vz/F", "setting": "[1]; [6]", "result": "12.74 (2.687–47.03) L/kg"}, {"measurement": "k10", "setting": "[1]; [6]", "result": "0.71 (0.43–1.25) /h"}, {"measurement": "t1/2a", "setting": "[1]; [6]", "result": "0.84 (0.03–1.63) h"}, {"measurement": "t1/2z", "setting": "[1]; [6]", "result": "0.84 (0.03–1.63) h"}, {"measurement": "tlag", "setting": "[1]; [6]", "result": "0 (0–0.5) h"}, {"measurement": "tmax", "setting": "[1]; [6]", "result": "1.18 (0.17–2.34) h"}, {"measurement": "AUC0-∞", "setting": "[1]; [7]", "result": "130.62 (52.04–315.40) ng.h/ml"}, {"measurement": "CL/F", "setting": "[1]; [7]", "result": "6.50 (2.73–14.76) l/kg/h"}, {"measurement": "Cmax", "setting": "[1]; [7]", "result": "42.26 (8.41–117.80) ng/ml"}, {"measurement": "K01", "setting": "[1]; [7]", "result": "0.96 (0.43–22.67) /h"}, {"measurement": "K10", "setting": "[1]; [7]", "result": "0.63 (0.43–1.19) /h"}, {"measurement": "Vz/F", "setting": "[1]; [7]", "result": "10.09 (2.68–33.56) l/kg"}, {"measurement": "t1/2a", "setting": "[1]; [7]", "result": "0.73 (0.03–1.63) h"}, {"measurement": "t1/2z", "setting": "[1]; [7]", "result": "0.73 (0.03–1.63) h"}, {"measurement": "tmax", "setting": "[1]; [7]", "result": "1.11 (0.17–2.34) h"}, {"measurement": "AUC0-∞", "setting": "[1]; [8]", "result": "91.88 (16.5–109.93) ^b ng.h/ml"}, {"measurement": "CL/F", "setting": "[1]; [8]", "result": "8.75 (5.8–40.75) l/kg/h"}, {"measurement": "Cmax", "setting": "[1]; [8]", "result": "23.77 (4.97–49.75) ^a ng/ml"}, {"measurement": "K01", "setting": "[1]; [8]", "result": "0.78 (0.57–1.89) /h"}, {"measurement": "K10", "setting": "[1]; [8]", "result": "0.72 (0.24–1.25) /h"}, {"measurement": "Vz/F", "setting": "[1]; [8]", "result": "15.52 (6.43–47.03) l/kg"}, {"measurement": "t1/2a", "setting": "[1]; [8]", "result": "0.89 (0.37–1.21) h"}, {"measurement": "t1/2z", "setting": "[1]; [8]", "result": "0.89 (0.37–1.21) h"}, {"measurement": "tlag", "setting": "[1]; [8]", "result": "0.0 (0.0–0.5) h"}, {"measurement": "tmax", "setting": "[1]; [8]", "result": "1.25 (0.81–1.73) h"}, {"measurement": "AUC0-∞", "setting": "[1]; [9]", "result": "123.18 (49.22–419.61) ng.h/ml"}, {"measurement": "CL/F", "setting": "[1]; [9]", "result": "7.10 (1.83–14.67) l/kg/h"}, {"measurement": "Cmax", "setting": "[1]; [9]", "result": "31.84 (9.38–97.64) ng/ml"}, {"measurement": "K01", "setting": "[1]; [9]", "result": "0.74 (0.10–1.92) /h"}, {"measurement": "Vz/F", "setting": "[1]; [9]", "result": "9.66 (0.47–26.32) L/kg"}, {"measurement": "k10", "setting": "[1]; [9]", "result": "0.73 (0.11–15.31) /h"}, {"measurement": "t1/2a", "setting": "[1]; [9]", "result": "0.94 (0.36–6.61) h"}, {"measurement": "t1/2z", "setting": "[1]; [9]", "result": "0.94 (0.05–6.49) h"}, {"measurement": "tlag", "setting": "[1]; [9]", "result": "0 (0–0.5) h"}, {"measurement": "tmax", "setting": "[1]; [9]", "result": "1.32 (0.24–9.44) h"}, {"measurement": "AUC0-∞", "setting": "[1]; [10]", "result": "144.4 (69.1–420.3) ng.h/ml"}, {"measurement": "CL/F", "setting": "[1]; [10]", "result": "5.91 (1.83–11.11) l/kg/h"}, {"measurement": "Cmax", "setting": "[1]; [10]", "result": "39.49 (11.40–91.24) ng/ml"}, {"measurement": "K01", "setting": "[1]; [10]", "result": "0.72 (0.11–1.92) /h"}, {"measurement": "K10", "setting": "[1]; [10]", "result": "0.74 (0.11–15.31) /h"}, {"measurement": "Vz/F", "setting": "[1]; [10]", "result": "8.18 (0.47–25.06) l/kg"}, {"measurement": "t1/2a", "setting": "[1]; [10]", "result": "0.97 (0.36–6.61) h"}, {"measurement": "t1/2z", "setting": "[1]; [10]", "result": "0.94 (0.05–6.49) h"}, {"measurement": "tlag", "setting": "[1]; [10]", "result": "0 (0–0.5) h"}, {"measurement": "tmax", "setting": "[1]; [10]", "result": "1.36 (0.24–9.45) h"}, {"measurement": "AUC0-∞", "setting": "[1]; [11]", "result": "87.18 (49.22–292.77) ^c ng.h/ml"}, {"measurement": "CL/F", "setting": "[1]; [11]", "result": "8.16 (2.70–14.67) ^d l/kg/h"}, {"measurement": "Cmax", "setting": "[1]; [11]", "result": "26.03 (9.39–97.64) ng/ml"}, {"measurement": "K01", "setting": "[1]; [11]", "result": "0.83 (0.52–1.57) /h"}, {"measurement": "K10", "setting": "[1]; [11]", "result": "0.71 (0.42–0.99) /h"}, {"measurement": "Vz/F", "setting": "[1]; [11]", "result": "13.32 (3.05–26.32) l/kg"}, {"measurement": "t1/2a", "setting": "[1]; [11]", "result": "0.84 (0.44–1.34) h"}, {"measurement": "t1/2z", "setting": "[1]; [11]", "result": "0.99 (0.70–1.67) h"}, {"measurement": "tlag", "setting": "[1]; [11]", "result": "0 (0.0–0.0) h"}, {"measurement": "tmax", "setting": "[1]; [11]", "result": "1.24 (1.0–1.94) h"}, {"measurement": "Cmax by model-dependent analysis compared with model-independent analysis", "setting": "[1]; in vivo", "result": "60–70%"}, {"measurement": "plasma atractylodin after 6 h", "setting": "[2]; all participants, both groups", "result": "undetectable"}, {"measurement": "observed Cmax, range", "setting": "[2]; both groups, model-independent analysis", "result": "7.1 to 152.7", "unit": "ng/mL"}, {"measurement": "AUC0-t", "setting": "[2]; [12]", "result": "118.27 (72.47–169.90) ng.h/ml"}, {"measurement": "AUC0-∞", "setting": "[2]; [12]", "result": "123.70 (75.13–176.96) ng.h/ml"}, {"measurement": "CL/F", "setting": "[2]; [12]", "result": "6.68 (4.46–13.70) l/kg/h"}, {"measurement": "MRT", "setting": "[2]; [12]", "result": "2.42 (1.74–3.11) h"}, {"measurement": "Vz/F", "setting": "[2]; [12]", "result": "11.45 (7.06–20.17) l/kg"}]}
